{"data": "Measurements from different studies", "target": "MAP kinase-activated protein kinase 5 (MAPKAPK5, Homo sapiens, UniProt Q8IW41)", "Sequence (Q8IW41 1-473, as in one of the studies)": "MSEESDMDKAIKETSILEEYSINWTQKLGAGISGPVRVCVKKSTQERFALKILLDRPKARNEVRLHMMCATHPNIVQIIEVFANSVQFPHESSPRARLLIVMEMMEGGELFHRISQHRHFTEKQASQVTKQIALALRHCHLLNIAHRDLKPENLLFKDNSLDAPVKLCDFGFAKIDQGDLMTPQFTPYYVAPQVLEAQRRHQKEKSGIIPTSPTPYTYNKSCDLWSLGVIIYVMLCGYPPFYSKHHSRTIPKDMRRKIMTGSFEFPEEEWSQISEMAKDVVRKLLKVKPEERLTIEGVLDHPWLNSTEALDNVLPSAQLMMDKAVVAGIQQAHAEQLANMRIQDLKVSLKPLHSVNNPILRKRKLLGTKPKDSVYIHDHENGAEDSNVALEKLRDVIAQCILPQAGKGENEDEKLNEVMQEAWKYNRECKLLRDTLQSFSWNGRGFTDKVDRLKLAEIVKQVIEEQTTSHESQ"}
{"Structure (SMILES)": "COc1cnc(Nc2cccc(S(N)(=O)=O)c2)nc1N1CCN(c2ccccc2)CC1", "observed": "binding", "method": "competition with immobilised ligand", "concentration": "1 µM", "remaining binding [%]": 96}
{"Structure (SMILES)": "O=C(Nc1ccc(Oc2ccc(F)cc2)cc1)N1CCc2ncccc2[C@H]1c1ccc(F)cc1", "observed": "cell-free assay", "method": "competition with immobilised ligand", "concentration": "1 µM", "remaining binding [%]": 75}
{"Structure (SMILES)": "O=C(c1ccc(Nc2ncc(Cl)c(-c3ccc(Cl)s3)n2)cc1)N1CCC(N2CCCC2)CC1", "observed": "binding", "method": "competition with immobilised ligand", "concentration": "1 µM", "remaining binding [%]": 100}
{"Structure (SMILES)": "CS(=O)(=O)c1cc(C2(NC(=O)c3cncc4c3cnn4-c3ccc(F)cc3)CC2)ccn1", "observed": "cell-free assay", "method": "competition with immobilised ligand", "concentration": "1 µM", "remaining binding [%]": 87}
{"Structure (SMILES)": "C[C@@H](c1ccc(-n2cnc3c(N)ncnc32)cc1)N1CCc2nn(C)c(Cc3ccccc3)c2C1=O", "observed": "binding", "method": "competition with immobilised ligand", "concentration": "0.1 µM", "remaining binding [%]": 76}
{"Structure (SMILES)": "CN(C)c1ncc(F)c(-c2cnn3ncccc23)n1", "observed": "binding", "concentration": "1 µM", "remaining binding [%]": 74}
{"Structure (SMILES)": "O=C(Nc1c[nH]nc1C(=O)NC1CCNCC1)c1cc(F)cc(F)c1", "observed": "binding", "method": "competition with immobilised ligand", "concentration": "1 µM", "remaining binding [%]": 94}
{"Structure (SMILES)": "COc1cnc(Nc2cccc(S(N)(=O)=O)c2)nc1N1CCN(c2ccccc2)C(=O)C1", "observed": "binding", "method": "competition with immobilised ligand", "concentration": "1 µM", "remaining binding [%]": 100}
{"Structure (SMILES)": "c1cnn2ncc(-c3ccnc(N4CCC45COC5)n3)c2c1", "observed": "binding", "concentration": "1 µM", "remaining binding [%]": 74}
{"Structure (SMILES)": "COc1ncc2cc3ccccc3nc2c1C#N", "observed": "cell-free assay", "method": "competition with immobilised ligand", "concentration": "5 µM", "remaining binding [%]": 83}
{"Structure (SMILES)": "CN(C(=O)c1ccccc1)c1cc(N(C)c2ccc3c(c2)CCc2ccc(C(=O)NCCN4CCOCC4)cc2C3=O)ccc1F", "observed": "cell-free assay", "method": "competition with immobilised ligand", "concentration": "1 µM", "remaining binding [%]": 100}
{"Structure (SMILES)": "N[C@@H]1CCN(c2nccc(-c3cnn4ncccc34)n2)C1", "observed": "binding", "concentration": "1 µM", "remaining binding [%]": 100}
{"Structure (SMILES)": "CCS(=O)(=O)c1cc2cc(C[C@](O)(CC(C)(C)c3ccc(F)cc3C(N)=O)C(F)(F)F)[nH]c2cn1", "observed": "cell-free assay", "method": "competition with immobilised ligand", "concentration": "1 µM", "remaining binding [%]": 93}
{"Structure (SMILES)": "CCN1CCN(Cc2ccc(C(=O)Nc3ccc(C)c(Oc4ccc5c(c4)CC(=O)N5)c3)cc2C(F)(F)F)CC1", "observed": "binding", "method": "competition with immobilised ligand", "concentration": "1 µM", "remaining binding [%]": 100}
{"Structure (SMILES)": "O=C(c1ccc(Nc2ncc(Cl)c(-c3cc4ccccc4s3)n2)cc1)N1CCC(N2CCCC2)CC1", "observed": "binding", "method": "competition with immobilised ligand", "concentration": "1 µM", "remaining binding [%]": 80}
{"Structure (SMILES)": "CN(C)c1nccc(-c2cnc3ncccn23)n1", "observed": "binding", "concentration": "1 µM", "remaining binding [%]": 93}
{"Structure (SMILES)": "O=C(NCCCN1CCOCC1)c1ccc(Nc2ncc(Cl)c(-c3ccc(Cl)s3)n2)cc1", "observed": "binding", "method": "competition with immobilised ligand", "concentration": "1 µM", "remaining binding [%]": 100}
{"Structure (SMILES)": "CC(=O)Nc1c(C(C)=O)c(=O)n(C)c2nc(-c3ccc(Cl)cc3Cl)c(-c3ccc(Cl)cc3)cc12", "observed": "cell-free assay", "method": "competition with immobilised ligand", "concentration": "1 µM", "remaining binding [%]": 100}
{"Structure (SMILES)": "C[C@H]1CCN(c2nccc(-c3cnn4ncccc34)n2)C1", "observed": "binding", "concentration": "1 µM", "remaining binding [%]": 69}
